# Measured values published in ChEMBL document CHEMBL1156597, “Structure-activity relationship of kahalalide F synthetic analogues” (J Med Chem, 2008).
# What was measured:
# DU-145 = test: Cytotoxicity against human DU145 cells after 48 hrs by SRB assay; format: functional, cell-based; conditions: Homo sapiens, DU-145, 48 h; for CC50: read-out: LC50 (the source's name)
# Procedure, shortened: (§1)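 Cells grown in RPMI 1640 with 10% FBS and penicillin/streptomycin at 37 °C and 5% CO₂, trypsinized, then seeded at 5 × 10³/well. After 18 h drug-free attachment, samples in DMSO/EtOH/PBS (0.5:0.5:99) were added for 48 h continuous exposure. Cells were fixed with cold TCA (1 h, 4 °C) and stained with SRB (10 min). Tris-solubilized stain read at 490 nm. Triplicate wells, mean ± SD; GI₅₀ derived.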
# LoVo [1] = test: Cytotoxicity against human doxorubicin resistant LoVo cells after 48 hrs by SRB assay; format: functional; conditions: for CC50: read-out: LC50 (the source's name); procedure, shortened: as §1
# LNCaP = test: Cytotoxicity against human LNcaP cells after 48 hrs by SRB assay; format: functional; conditions: for CC50: read-out: LC50 (the source's name); procedure, shortened: as §1
# HeLa = test: Cytotoxicity against human HeLa cells after 48 hrs by SRB assay; format: functional; conditions: for CC50: read-out: LC50 (the source's name); procedure, shortened: as §1
# LoVo [2] = test: Cytotoxicity against human LoVo cells after 48 hrs by SRB assay; format: functional; conditions: for CC50: read-out: LC50 (the source's name)
# [3] = Cytotoxicity against human IGROV-ET cells after 48 hrs by SRB assay; format: functional; conditions: for CC50: read-out: LC50 (the source's name); procedure, shortened: as §1
# K562 = test: Cytotoxicity against human K562 cells after 48 hrs by SRB assay; format: functional; conditions: K562, 48 h; for CC50: read-out: LC50 (the source's name); procedure, shortened: as §1
# A549 = test: Cytotoxicity against human A549 cells after 48 hrs by SRB assay; format: functional, cell-based; conditions: Homo sapiens, A549, 48 h; procedure, shortened: as §1
# [4] = Cytotoxicity against human IGROV cells after 48 hrs by SRB assay; format: functional; conditions: for CC50: read-out: LC50 (the source's name); procedure, shortened: as §1
# PANC-1 = test: Cytotoxicity against human PANC1 cells after 48 hrs by SRB assay; format: functional; conditions: PANC-1, 48 h; for CC50: read-out: LC50 (the source's name); procedure, shortened: as §1
# SK-BR-3 = test: Cytotoxicity against human SKBR3 cells after 48 hrs by SRB assay; format: functional; conditions: SK-BR-3, 48 h; for GI50: read-out: GI50; for CC50: read-out: LC50 (the source's name); procedure, shortened: as §1
# [5] = Cytotoxicity against human HeLa-APL cells after 48 hrs by SRB assay; format: functional; procedure, shortened: as §1
# HT-29 = test: Cytotoxicity against human HT29 cells after 48 hrs by SRB assay; format: functional, cell-based; conditions: Homo sapiens, HT-29, 48 h; for CC50: read-out: LC50 (the source's name); procedure, shortened: as §1
# SK-MEL-28 = test: Cytotoxicity against human SK-MEL-28 cells after 48 hrs by SRB assay; format: functional, cell-based; conditions: Homo sapiens, SK-MEL-28, 48 h; for CC50: read-out: LC50 (the source's name); procedure, shortened: as §1
smiles,measurement,setting,value
C/C=C1\NC(=O)[C@H](Cc2ccccc2)NC(=O)[C@@H](C(C)C)NC(=O)[C@@H]([C@H](C)CC)NC(=O)[C@H](NC(=O)[C@H](NC(=O)[C@H](CCCN)NC(=O)[C@H]2CCCN2C(=O)[C@H](NC(=O)[C@@H](NC(=O)[C@@H](NC(=O)[C@H](NC(=O)C(F)(F)C(F)(F)C(F)(F)C(F)(F)C(F)(F)C(F)(F)F)C(C)C)[C@@H](C)O)C(C)C)C(C)C)[C@H](C)CC)[C@H](C)OC(=O)[C@H](C(C)C)NC1=O,GI50,DU-145,614 nM
same,GI50,DU-145; read-out: GI50,534 nM
same,CC50,DU-145,708 nM
same,GI50,LoVo [1],286 nM
same,TGI,LoVo [1],289 nM
same,CC50,LoVo [1],290 nM
same,GI50,LNCaP,758 nM
same,TGI,LNCaP,757 nM
same,CC50,LNCaP,753 nM
same,GI50,HeLa,961 nM
same,TGI,HeLa,947 nM
same,CC50,HeLa,931 nM
same,GI50,LoVo [2],1160 nM
same,TGI,LoVo [2],1180 nM
same,CC50,LoVo [2],798 nM
same,GI50,[3],814 nM
same,GI50,[3]; read-out: GI50,697 nM
same,CC50,[3],1040 nM
same,GI50,K562,830 nM
same,TGI,K562,1010 nM
same,CC50,K562,1220 nM
same,GI50,A549,745 nM
same,LC50,A549,865 nM
same,GI50,A549; read-out: GI50,636 nM
same,GI50,[4],584 nM
same,GI50,[4]; read-out: GI50,854 nM
same,CC50,[4],459 nM
same,GI50,PANC-1,2320 nM
same,TGI,PANC-1,3.46 µM
same,CC50,PANC-1,2000 nM
same,TGI,SK-BR-3,453 nM
same,GI50,SK-BR-3,291 nM
same,CC50,SK-BR-3,578 nM
same,GI50,[5],596 nM
same,LC50 (concentration giving 50% net cell kill),[5],1200 nM
same,TGI,[5],888 nM
same,GI50,HT-29,513 nM
same,TGI,HT-29,520 nM
same,CC50,HT-29,563 nM
same,GI50,SK-MEL-28,765 nM
same,GI50,SK-MEL-28; read-out: GI50,734 nM
same,CC50,SK-MEL-28,794 nM
C/C=C1\NC(=O)[C@H](Cc2ccccc2)NC(=O)[C@@H](C(C)C)NC(=O)[C@@H]([C@H](C)CC)NC(=O)[C@H](NC(=O)[C@H](NC(=O)[C@H](CCCN)NC(=O)[C@H]2CCCN2C(=O)[C@H](NC(=O)[C@@H](NC(=O)[C@@H](NC(=O)[C@H](NC(=O)CCCCCCC)C(C)C)[C@@H](C)O)C(C)C)C(C)C)[C@H](C)CC)[C@H](C)OC(=O)[C@H](C(C)C)NC1=O,GI50,DU-145,666 nM
same,GI50,DU-145; read-out: GI50,578 nM
same,CC50,DU-145,758 nM
same,GI50,LoVo [1],299 nM
same,TGI,LoVo [1],289 nM
same,CC50,LoVo [1],278 nM
same,GI50,LNCaP,779 nM
same,TGI,LNCaP,837 nM
same,CC50,LNCaP,889 nM
same,GI50,HeLa,946 nM
same,TGI,HeLa,1010 nM
same,CC50,HeLa,1080 nM
same,GI50,LoVo [2],321 nM
same,TGI,LoVo [2],396 nM
same,CC50,LoVo [2],443 nM
same,GI50,[3],513 nM
same,GI50,[3]; read-out: GI50,529 nM
same,CC50,[3],393 nM
same,GI50,K562,1000 nM
same,TGI,K562,1230 nM
same,CC50,K562,1500 nM
same,LC50,A549,1200 nM
same,TGI,A549,1130 nM
same,GI50,A549; read-out: GI50,1050 nM
same,GI50,[4],580 nM
same,GI50,[4]; read-out: GI50,684 nM
same,CC50,[4],509 nM
same,GI50,PANC-1,2830 nM
same,TGI,PANC-1,4.21 µM
same,CC50,PANC-1,2290 nM
same,TGI,SK-BR-3,359 nM
same,GI50,SK-BR-3,343 nM
same,CC50,SK-BR-3,374 nM
same,GI50,[5],527 nM
same,LC50 (concentration giving 50% net cell kill),[5],1220 nM
same,TGI,[5],808 nM
same,GI50,HT-29,578 nM
same,TGI,HT-29,587 nM
same,CC50,HT-29,917 nM
same,GI50,SK-MEL-28,949 nM
same,GI50,SK-MEL-28; read-out: GI50,933 nM
same,CC50,SK-MEL-28,966 nM
C/C=C1\NC(=O)[C@H](Cc2ccccc2)NC(=O)[C@@H](C(C)C)NC(=O)[C@@H]([C@H](C)CC)NC(=O)[C@H](NC(=O)[C@H](NC(=O)[C@H](CCCNC(=O)C(F)(F)F)NC(=O)[C@H]2CCCN2C(=O)[C@H](NC(=O)[C@@H](NC(=O)[C@@H](NC(=O)[C@H](NC(=O)CC[C@@H](C)CC)C(C)C)[C@@H](C)O)C(C)C)C(C)C)[C@H](C)CC)[C@H](C)OC(=O)[C@H](C(C)C)NC1=O,TGI,DU-145,1100 nM
same,GI50,DU-145; read-out: GI50,1330 nM
same,CC50,DU-145,898 nM
same,GI50,LoVo [1],276 nM
same,TGI,LoVo [1],282 nM
same,CC50,LoVo [1],287 nM
same,GI50,LNCaP,1460 nM
same,TGI,LNCaP,1990 nM
same,CC50,LNCaP,1410 nM
same,GI50,HeLa,502 nM
same,TGI,HeLa,463 nM
same,CC50,HeLa,525 nM
same,GI50,LoVo [2],311 nM
same,TGI,LoVo [2],296 nM
same,CC50,LoVo [2],282 nM
same,GI50,[3],508 nM
same,GI50,[3]; read-out: GI50,489 nM
same,CC50,[3],528 nM
same,CC50,K562,1810 nM
same,LC50,A549,1200 nM
same,TGI,A549,1170 nM
same,GI50,A549; read-out: GI50,1140 nM
same,GI50,[4],276 nM
same,GI50,[4]; read-out: GI50,305 nM
same,CC50,[4],87.5 nM
same,CC50,PANC-1,1660 nM
same,TGI,SK-BR-3,190 nM
same,GI50,SK-BR-3,112 nM
same,CC50,SK-BR-3,320 nM
same,GI50,[5],1210 nM
same,LC50 (concentration giving 50% net cell kill),[5],789 nM
same,TGI,[5],963 nM
same,GI50,HT-29,266 nM
same,TGI,HT-29,301 nM
same,CC50,HT-29,342 nM
same,TGI,SK-MEL-28,1540 nM
same,GI50,SK-MEL-28; read-out: GI50,1910 nM
same,CC50,SK-MEL-28,1220 nM
C/C=C1\NC(=O)[C@H](Cc2ccccc2)NC(=O)[C@@H](C(C)C)NC(=O)[C@@H]([C@H](C)CC)NC(=O)[C@H](NC(=O)[C@H](NC(=O)[C@H](CCCN)NC(=O)[C@H]2CCCN2C(=O)[C@H](NC(=O)[C@@H](NC(=O)[C@H](CCCN)NC(=O)[C@H](NC(=O)CCCC(C)C)C(C)C)C(C)C)C(C)C)[C@H](C)CC)[C@H](C)OC(=O)[C@H](C(C)C)NC1=O,CC50,DU-145,1400 nM
same,GI50,LoVo [1],2880 nM
same,TGI,LoVo [1],2700 nM
same,CC50,LoVo [1],484 nM
same,GI50,LNCaP,675 nM
same,TGI,LNCaP,2240 nM
same,CC50,LNCaP,1120 nM
same,CC50,HeLa,951 nM
same,GI50,LoVo [2],4940 nM
same,TGI,LoVo [2],4180 nM
same,CC50,LoVo [2],3330 nM
same,CC50,[3],957 nM
same,GI50,K562,1620 nM
same,TGI,K562,1890 nM
same,CC50,K562,2180 nM
same,LC50,A549,4620 nM
same,GI50,[4],292 nM
same,GI50,[4]; read-out: GI50,4700 nM
same,CC50,[4],576 nM
same,CC50,PANC-1,2240 nM
same,CC50,SK-BR-3,296 nM
same,LC50 (concentration giving 50% net cell kill),[5],9600 nM
same,GI50,HT-29,5900 nM
same,TGI,HT-29,5140 nM
same,CC50,HT-29,446 nM
same,CC50,SK-MEL-28,1640 nM
CC[C@@H](C)[C@@H](NC(=O)[C@H](CCCN)NC(=O)[C@H]1CCCN1C(=O)[C@H](NC(=O)[C@@H](NC(=O)[C@@H](NC(=O)[C@H](NC(=O)CCCC(C)C)C(C)C)[C@@H](C)O)C(C)C)C(C)C)C(=O)N[C@H]1C(=O)N[C@H]([C@H](C)CC)C(=O)N[C@H](C(C)C)C(=O)N[C@@H](Cc2ccccc2)C(=O)NCC(=O)N[C@@H](C(C)C)C(=O)O[C@H]1C,TGI,DU-145,1160 nM
same,GI50,DU-145; read-out: GI50,1410 nM
same,CC50,DU-145,953 nM
same,GI50,LoVo [1],830 nM
same,TGI,LoVo [1],1020 nM
same,CC50,LoVo [1],362 nM
same,GI50,LNCaP,2740 nM
same,TGI,LNCaP,2780 nM
same,CC50,LNCaP,1420 nM
same,CC50,HeLa,526 nM
same,GI50,LoVo [2],1840 nM
same,TGI,LoVo [2],1850 nM
same,CC50,LoVo [2],1680 nM
same,GI50,[3],465 nM
same,GI50,[3]; read-out: GI50,722 nM
same,CC50,[3],308 nM
same,GI50,K562,2530 nM
same,TGI,K562,3040 nM
same,CC50,K562,1970 nM
same,LC50,A549,1460 nM
same,TGI,A549,2100 nM
same,GI50,A549; read-out: GI50,1630 nM
same,GI50,[4],748 nM
same,GI50,[4]; read-out: GI50,1640 nM
same,CC50,[4],361 nM
same,CC50,PANC-1,1810 nM
same,TGI,SK-BR-3,1640 nM
same,GI50,SK-BR-3,1660 nM
same,CC50,SK-BR-3,683 nM
same,GI50,[5],1830 nM
same,LC50 (concentration giving 50% net cell kill),[5],1450 nM
same,TGI,[5],2860 nM
same,GI50,HT-29,2260 nM
same,TGI,HT-29,2120 nM
same,CC50,HT-29,775 nM
same,TGI,SK-MEL-28,1700 nM
same,GI50,SK-MEL-28; read-out: GI50,1390 nM
same,CC50,SK-MEL-28,1780 nM
